Like-named read-outs stand apart in the source and are kept apart here.
Legend:
psoriasis = conditions: week 4; 13-point scale; cited from earlier work
plaque psoriasis = conditions: cited from earlier work; for Mean total lesion score decrease from baseline: week 4
[1] = Plasma pharmacokinetics after 4 weeks of topical treatment; type: in vivo, human; conditions: approx. 1.5% BSA, comparator Pfizer, data on file
Summary of the method: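 Adults with mild-to-moderate chronic plaque psoriasis applied test-compound ointment (one formulation 2%, 20 mg g−1) twice daily for 4 weeks at 3 mg cm−2 to a fixed 300 cm2 area. Week-4 plasma sampled predose and 1, 2, 4–9 h post-dose.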

CCC(=O)OCC(=O)[C@@]1(OC(=O)CC)[C@@H](C)C[C@H]2[C@@H]3CCC4=CC(=O)C=C[C@]4(C)[C@@]3(F)[C@@H](O)C[C@@]21C [betamethasone dipropionate]
Total lesion sum score percentage change from baseline (psoriasis): –41%

N#CC[C@H](C1CCCC1)n1cc(-c2ncnc3[nH]ccc23)cn1 [INCB018424]
Tolerability of topical application (plaque psoriasis; cream, 4 weeks): well tolerated
Mean total lesion score decrease from baseline (plaque psoriasis; 1.0% cream daily): 53%
Mean total lesion score decrease from baseline (plaque psoriasis; 1.5% cream twice daily): 54%

C[C@@H]1CCN(C(=O)CC#N)C[C@@H]1N(C)c1ncnc2[nH]ccc12 [tofacitinib, Tofacitinib]
Mean systemic exposure lower than with oral tofacitinib 2 mg twice daily [1]: approximately 40 fold

Source: publication PMC3761190 (The British Journal of Dermatology, 2013)
